In ChEMBL document CHEMBL1125277, “Novel cerebroprotective agents with central nervous system stimulating activity. 1. Synthesis and pharmacology of 1-amino-7-hydroxyindan derivatives” (1991):

Legend:
Type in all cases: functional
Mus musculus [1] = assay: Time of recovery of spontaneous movement (SMT) in seconds was measured after administration of 100 mg/kg orally in mice for the promotional effect on recovery from coma
Procedure, shortened: (§1)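 Male ICR mice (20–30 g) were dosed orally 1 h before concussion was induced, and saline-dosed mice served as controls. Times to recovery of righting reflex and of spontaneous movement were recorded in seconds. Brains were examined post mortem, and mice with contused brain wounds were excluded. Statistics used the Wilcoxon sum test.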

Mus musculus [2] = assay: Antihypoxic effect by the survival time (SVT) in mice at a dose of 30 mg/kg administered subcutaneously in mice; design: unit: % of control; conditions: route subcutaneous
Procedure, shortened: (§2)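 Male ICR mice (20–30 g), groups of 10, dosed 0.25 h (iv, sc or ip) or 1 h (oral) before test. Mice placed in desiccator evacuated to 210 mmHg. Survival time measured from pump start to cessation of respiration, capped at 900 s. Activity expressed as % of control survival time; Wilcoxon sum test.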

Mus musculus [3] = assay: Time of recovery of righting reflux (RRT) in seconds was measured after administration of 100 mg/kg orally in mice for the promotional effect on recovery from coma; procedure, shortened: as §1
Mus musculus [4] = assay: Antihypoxic effect tested by the survival time (SVT) in mice at a dose of 100 mg/kg; design: unit: % of control; procedure, shortened: as §2
Mus musculus [5] = assay: Antihypoxic effect by the survival time (SVT) in mice at a dose of 3 mg/kg administered intravenously in mice; conditions: route intravenous; procedure, shortened: as §2
Mus musculus [6] = assay: Time of recovery of spontaneous movement (SMT) in seconds was measured after administration of 200 mg/kg perorally in mice for the promotional effect on recovery from coma; conditions: route oral; procedure, shortened: as §1
Mus musculus [7] = assay: Time of recovery of righting reflux (RRT) in seconds was measured after administration of 200 mg/kg perorally in mice for the promotional effect on recovery from coma; conditions: route oral; procedure, shortened: as §1
Mus musculus [8] = assay: Antihypoxic effect by the survival time (SVT) in mice at a dose of 100 mg/kg administered intraperitoneally in mice; procedure, shortened: as §2
Mus musculus [9] = assay: Time of recovery of spontaneous movement (SMT) in seconds was measured after administration of 2.5 mg/kg intravenously in mice for the promotional effect on recovery from coma; conditions: route intravenous
Procedure, shortened: (§3)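 This is the concussion-induced coma model in male ICR mice (20–30 g), with saline-treated controls. Righting-reflex and spontaneous-movement recovery times were recorded in seconds. Animals with contused brain wounds at post-mortem were excluded. Groups were compared by Wilcoxon sum test.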

Mus musculus [10] = assay: Time of recovery of righting reflux (RRT) in seconds was measured after administration of 2.5 mg/kg intravenously in mice for the promotional effect on recovery from coma; conditions: route intravenous; procedure, shortened: as §3
Mus musculus [11] = assay: Antihypoxic effect by the survival time (SVT) in mice at a dose of 30 mg/kg administered intraperitoneally in mice; conditions: route intraperitoneal; procedure, shortened: as §2
Mus musculus [12] = assay: Antihypoxic effect by the survival time (SVT) in mice at a dose of 40 mg/kg administered intraperitoneally in mice; conditions: route intraperitoneal; procedure, shortened: as §2
Mus musculus [13] = assay: Time of recovery of righting reflux (RRT) in seconds was measured after administration of 40 mg/kg intraperitoneally in mice for the promotional effect on recovery from coma; conditions: route intraperitoneal
Procedure, shortened: (§4)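 Male ICR mice (20–30 g); concussion-induced coma model of head injury. Control mice received the same amount of physiological saline. Brains examined post mortem and mice with contused wounds excluded. Recovery times in seconds (righting reflex or spontaneous movement) expressed as % of control; Wilcoxon sum test.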

Mus musculus [14] = assay: Time of recovery of spontaneous movement (SMT) in seconds was measured after administration of 40 mg/kg intraperitoneally in mice for the promotional effect on recovery from coma; conditions: route intraperitoneal; procedure, shortened: as §4

| Molecule | SMT (Mus musculus [1]; route oral) | SVT (Mus musculus [2]) | RRT (Mus musculus [3]; route oral) | SVT (Mus musculus [4]) | further results |
| --- | --- | --- | --- | --- | --- |
| Cc1cc(I)c(O)c2c1CCC2N.Cl (configuration not stated) | 92.3 s | 184.6 | 81.1 s | – | – |
| Cl.NC1CCc2cccc(O)c21 (stereo in doubt; 11b) | – | – | – | – | SVT (Mus musculus [4]; 100 mg/kg): 78 |
| Cc1cc(C)c2c(c1O)C(N)C(C)(Cc1ccccc1)C2.Cl (configuration not stated) | 32.6 s | – | 29.9 s | 167.3 | – |
| CCCc1ccc2c(c1O)C(N)CC2.Cl (configuration not stated) | 79.5 s | 138 | 70.5 s | 158 | – |
| Cc1cc(C)c2c(c1O)C(N)CC2.Cl (configuration not stated) | 61.4 s | 303.4 | 51.4 s | 255.7 | – |
| Cc1cc(C)c2c(c1O)C(N)C(Cc1ccccc1)C2.Cl (configuration not stated) | 38.6 s | – | 47 s | 148 | – |
| CN(C)CCOC(=O)COc1ccc(Cl)cc1 [MECLOFENOXATE] | – | – | – | 106 | SVT (Mus musculus [5]): 133; SMT (Mus musculus [6]): 63.8 s; RRT (Mus musculus [7]): 53.8 s |
| Cc1cc(C(C)(C)C)c(O)c(C(C)(C)C)c1 [BUTYLATED HYDROXYTOLUENE] | 80.9 s | – | 69.6 s | 87.6 | SVT (Mus musculus [8]; route intraperitoneal): 358.8 |
| Cc1ccccc1C1Cc2c(C)cc(C)c(O)c2C1N.Cl (configuration not stated) | 45.9 s | – | 44.4 s | 161.3 | – |
| Cc1cc(C)c2c(c1O)C(N)C(C)(Cc1ccccc1)C2.Cl.O (configuration not stated) | 28.8 s | – | 33 s | 197 | – |
| CCc1cc(C)c2c(c1O)C(N)C(c1ccccc1)C2.Cl (configuration not stated) | 94.4 s | – | 89.2 s | 97.4 | – |
| Cl.NC1CCc2cccc(O)c21 (stereo in doubt; 11a) | 99.1 s | – | 102 s | – | SVT (Mus musculus [4]; 100 mg/kg): 204.8 |
| Cc1ccc(O)c2c1CCC2N.Cl (configuration not stated) | 42.6 s | 157.8 | 40.1 s | 98.4 | – |
| NC(=O)[C@@H]1CCCN1C(=O)[C@H](Cc1c[nH]cn1)NC(=O)[C@@H]1CCC(=O)N1 [PROTIRELIN] | – | – | – | – | SVT (Mus musculus [5]): 43.4; SMT (Mus musculus [9]): 40.9 s; RRT (Mus musculus [10]): 40.8 s |
| CN(C)CCCN1c2ccccc2CCc2ccccc21.Cl [IMIPRAMINE HYDROCHLORIDE] | 115.5 s | – | 113.4 s | 67.9 | – |
| Cc1cc(CN)c(O)c2c1CCC2N.Cl (configuration not stated) | 79.3 s | 74.3 | 69.9 s | 110.2 | – |
| CC(C)(C)c1cc(C(C)(C)C)c2c(c1O)C(N)CC2.Cl (configuration not stated) | 157.6 s | – | 160.2 s | 119.2 | SVT (Mus musculus [11]): 171.3 |
| CCCc1cc(CC)c2c(c1O)C(N)CC2.Cl (configuration not stated) | 116.3 s | 194.3 | 94.4 s | 206.8 | – |
| CNC1CCc2c(C)cc(C)c(O)c21.Cl (configuration not stated) | 55.8 s | 177.5 | 57.9 s | – | – |

| Molecule | SMT (Mus musculus [1]; route oral) | SVT (Mus musculus [2]) | RRT (Mus musculus [3]; route oral) | SVT (Mus musculus [4]) | further results |
| --- | --- | --- | --- | --- | --- |
| Cc1cc(C)c2c(c1O)C(N)C(c1ccccc1Cl)C2.Cl (configuration not stated) | 33.8 s | – | 35.8 s | 151 | – |
| Cc1cc([N+](=O)[O-])c(O)c2c1CCC2N.Cl (configuration not stated) | – | 189.7 | – | – | – |
| Cc1cc(Br)c(O)c2c1CCC2N.Cl (configuration not stated) | 83.4 s | 308 | 81.5 s | 130.1 | – |
| CCCC(C)C1(CC)C(=O)N=C([O-])NC1=O.[Na+] (configuration not stated) [PENTOBARBITAL SODIUM] | – | – | – | – | SVT (Mus musculus [12]): 306.7; RRT (Mus musculus [13]): 494 s; SMT (Mus musculus [14]): 283 s |
| VITAMIN E | – | – | – | 178 | SVT (Mus musculus [8]): 96.7; SMT (Mus musculus [1]): 83.5 s; RRT (Mus musculus [3]): 92.2 s |
| Cc1cc(C)c2c(c1O)C(N)C(C)(c1ccccc1)C2.Cl (configuration not stated) | 34.7 s | – | 34.1 s | 171.6 | – |
| Cc1cc(C)c2c(c1O)C(N)C(C)(C)C2.Cl (configuration not stated) | 53.9 s | 298.1 | 37.2 s | 288 | – |
| Cc1cc(C)c2c(c1O)C(N)C(C)C2.Cl (configuration not stated) | 71 s | – | 79.1 s | 237.7 | – |
| CCCc1cc(C)c2c(c1O)C(N)CC2.Cl (configuration not stated) | – | 244.6 | – | 205.3 | – |
| Cc1cc(C(C)(C)C)c(O)c2c1CCC2N.Cl (configuration not stated) | 113.5 s | – | 90.6 s | – | SVT (Mus musculus [11]): 252.8 |
| Cc1cc(C)c2c(c1O)C(N)C(c1ccccc1)C2.Cl (configuration not stated) | 37.6 s | – | 31.1 s | 149.1 | SVT (Mus musculus [11]): 185.7 |
| CC(=O)Nc1cc(C)c2c(c1O)C(N)CC2.Cl (configuration not stated) | – | 46.8 | – | – | – |
| Cl.NC1CCc2c(O)cccc21 (configuration not stated) | – | – | – | 103.9 | – |
| CCCCNC1CCc2c(C)cc(C)c(O)c21.Cl (configuration not stated) | 57.7 s | – | 55.3 s | 187.3 | – |
| COc1c(C)cc(C)c2c1C(N)C(C)(c1ccccc1)C2.Cl (configuration not stated) | 23.9 s | – | 25 s | 117.9 | – |
| CCC(C)c1cc(C)c2c(c1O)C(N)CC2.Cl (configuration not stated) | 23.3 s | 276.5 | 18.9 s | 234.8 | – |
| Cl.NC1CCc2c(Cl)cc(Cl)c(O)c21 (configuration not stated) | – | 65.8 | – | – | – |
| Cc1cc(CC(C)C)c(O)c2c1CCC2N.Cl (configuration not stated) | 76.1 s | 281.4 | 59.3 s | 149.9 | – |
| COc1c(C)cc(C)c2c1C(N)C(C)(C)C2.Cl (configuration not stated) | 39.2 s | – | 43.6 s | 164.3 | – |
